Data set [1] addresses LPAR1 (Homo sapiens, UniProt Q92633). Put plainly: LPA1 receptor antagonism, calcium mobilization in LPA1 RH7777 cells. Type of data set: cell-based. To be noted: for LPAR1 inhibitory activity: result in words. In short, it runs like this:
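Stably LPA1-overexpressing rat hepatoma RH7777 cells, kept in DMEM, 10% FBS, 2 mM L-glutamine, 250 μg/mL G418, 37 °C, 5% CO2. Plated at 5 × 10^4 cells/well on poly-L-lysine overnight, serum-deprived 4 h in Krebs buffer (pH 7.4), loaded 30 min with 4.5 μg/mL Fura-2AM. Compound dose range tested with and without LPA 18:1 at its EC50 concentration. Fluorescence 340/510 and 380/510 nm every 3.42 s for 70 s. Triplicate mean ratios normalized to LPA Emax; IC50 from variable-slope fit.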
For orientation: Calcium assays in cells follow changes in intracellular calcium, usually with a dye or a luminescent sensor.

Data set [2] deals with T1, human recombinant ATX (Homo sapiens, UniProt Q13822). Nature of the data set: ATX inhibition, hydrolysis of nucleotide substrate pNP-TMP. Type of data set: biochemical. To be noted: 1 mM pNP-TMP, 4 nM human rATX. A digest of the protocol: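 Purified FLAG-tagged human ATX from the Sf9 baculovirus system was run with nucleotide substrate pNP-TMP in triplicate wells. Absorbance at 405 nm read every 2 min for 1 h; triplicate means recorded and percent activity derived from the 1 h point.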

Data set [3] concerns the target T1, human recombinant ATX. Nature of the data set: ATX inhibition, hydrolysis of FRET substrate FS-3. Type of data set: biochemical. The note with it: for Mechanism: FS-3 0 to 10 μM, inhibitor at 0, 0.5 × IC50 or 2 × IC50. In short, it runs like this: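 Human ATX, C-terminal FLAG-tagged, expressed in Sf9 cells by baculovirus and purified on anti-FLAG beads. Fluorescence (485/528 nm) read every 2 min for 1 h. Percent activity taken at 1 h; IC50 (±SD) interpolated from a variable-slope Hill fit.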

A short description of data set [4]: Water solubility. Type of data set: physicochemical.
The nature of data set [5]: log P. Type of data set: physicochemical.
Setting [6] is: Experimental pIC50, -log IC50, ATX enzyme inhibition.
[7] abbreviates: IC50 (nM ± SD) vs FS-3, 1 μM FS-3, 4 nM human rATX, 1 h.
Setting [8] is: IC50 (nM) ATX enzyme, QSAR data set, compounds of this study.

SMILES strings stand for the structures. Values after ≈ are worked out from the molar mass of the structure shown. “Also recorded” adds a separate entry of the source.

LPAR1, sequence (Q92633 whole entry, species assumed): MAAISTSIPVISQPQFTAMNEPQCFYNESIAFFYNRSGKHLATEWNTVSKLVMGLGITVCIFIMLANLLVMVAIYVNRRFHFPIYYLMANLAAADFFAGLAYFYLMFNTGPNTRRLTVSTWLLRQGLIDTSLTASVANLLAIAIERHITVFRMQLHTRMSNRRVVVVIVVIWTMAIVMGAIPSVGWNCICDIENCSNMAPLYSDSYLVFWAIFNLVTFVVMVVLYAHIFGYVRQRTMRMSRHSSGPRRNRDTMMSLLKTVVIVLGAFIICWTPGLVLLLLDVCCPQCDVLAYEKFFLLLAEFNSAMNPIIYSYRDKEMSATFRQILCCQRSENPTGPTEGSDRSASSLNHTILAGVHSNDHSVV

With `CS(=O)(=O)N(c1cc(C(=O)Nc2cc(F)c(Cl)c(F)c2)c(Cl)cc1Cl)C1CCOCC1` [Compound 11, 2,4-dichloro-N-(4-chloro-3,5-difluorophenyl)-5-(N-(tetrahydro-2H-pyran-4-yl)-methylsulfonamido)-benzamide], the LPAR1 inhibitory activity entry in data set [1] is on record as “neither compound 10 nor compound 11 showed any LPAR1 inhibitory activity; also recorded: no LPAR1 inhibitory activity”. The pNP-TMP inhibition result in data set [2] is reported as “none”. For the same compound, the IC50 in data set [3] (setting [6]) is 219 nM; in data set [3] (setting [7]) it was 219 ± 25.2 nM; in data set [3] (setting [8]), 219 nM. For the same compound, the Mechanism entry in data set [3] was “Competitive”. Also, in data set [4], the solubility was > 100 µg/mL. Further, the logP in data set [5] came out at 3.68.
Take `N#CC(c1ccc(F)c(C(=O)Nc2cc(F)c(F)c(F)c2)c1)N1CCOCC1` (stereo not drawn) [Compound 14, 5-(cyano(morpholino)methyl)-2-fluoro-N-(3,4,5-trifluorophenyl)-benzamide]: the figures for the IC50 in data set [1], in data set [3] (setting [7]) and in data set [3] (setting [8]) were > 1000 nM, > 1000 nM and ≥ 1000 nM, respectively. Also, in data set [2], the pNP-TMP inhibition result was “none”. The same compound showed a solubility in data set [4] of 50 µg/mL (≈ 127 µM). This compound returned a lipophilicity (logP) in data set [5] of 2.91.
As to `CS(=O)(=O)N(c1cc(C(=O)Nc2cc(F)c(F)c(F)c2)c(Cl)cc1Cl)C1CCOCC1` [Compound 10, 2,4-dichloro-5-(N-(tetrahydro-2H-pyran-4-yl)-methylsulfonamido)-N-(3,4,5-trifluorophenyl)-benzamide], the LPAR1 inhibitory activity entry in data set [1] is “neither compound 10 nor compound 11 showed any LPAR1 inhibitory activity; also recorded: no LPAR1 inhibitory activity”. In data set [2], the pNP-TMP inhibition entry was “none”. For the same compound, the Mechanism result in data set [3] is listed as “Competitive”. In data set [3] (setting [7]), the IC50 came out at 220 ± 14.7 nM. In addition, the solubility in data set [4] was > 100 µg/mL. In data set [5], this compound came in with a logP of 3.2.
For the compound `O=C(Nc1cc(F)c(F)c(F)c1)c1cc(C(C(=O)O)N2CCOCC2)ccc1F` (stereo not drawn) [Compound 15, 2-(4-fluoro-3-((3,4,5-trifluorophenyl)-carbamoyl)-phenyl)-2-morpholinoacetic acid], the half-inhibitory concentration (IC50) in data set [1] is > 1000 nM; in data set [3] (setting [6]) it was > 1000 nM; in data set [3] (setting [7]), > 1000 nM; in data set [3] (setting [8]), ≥ 1000 nM. Besides, in data set [2], the pNP-TMP inhibition entry is reported as “none”. In data set [4], the solubility was > 100 µg/mL. Also, in data set [5], the lipophilicity (logP) was determined as 2.44.

By IC50 is commonly meant the point on the concentration scale where inhibition reaches its midpoint. In general, solubility refers to the dissolved amount per volume that the medium holds. Low values mean little dissolved substance, high ones much dissolved substance. For orientation: logP means the decadic logarithm of the partition coefficient of the neutral form, usually between octanol and water.

Values taken from article PMC8163515 (Bioorganic chemistry, 2020).
